ChEMBL document CHEMBL5030567, “Macrocyclic Inhibitors of HGF-Activating Serine Proteases Overcome Resistance to Receptor Tyrosine Kinase Inhibitors and Block Lung Cancer Progression” (J Med Chem, 2021)
Values after ≈ are worked out from the molar mass of the structure shown. Active and inactive are the calls of the source. The rule behind the calls is not given here.

How the values were obtained:
Prothrombin = Prothrombin (Homo sapiens, UniProt P00734); experiment: Inhibition of recombinant thrombin (unknown origin) using D-Phe-Pip-Arg-pNA as substrate preincubated for 30 mins followed by substrate addition by chromogenic assay
[1] = Stability in mouse plasma assessed as half life; format: ADME, cell-free
[2] = biological target: T1, Hepatocyte growth factor activator serine protease (Homo sapiens, UniProt Q04756); experiment: Inhibition of recombinant human HGFA serine protease domain using Boc-QLR-AMC as substrate preincubated for 30 mins followed by substrate addition by fluorescence based assay
T1 sequence (Q04756 whole entry): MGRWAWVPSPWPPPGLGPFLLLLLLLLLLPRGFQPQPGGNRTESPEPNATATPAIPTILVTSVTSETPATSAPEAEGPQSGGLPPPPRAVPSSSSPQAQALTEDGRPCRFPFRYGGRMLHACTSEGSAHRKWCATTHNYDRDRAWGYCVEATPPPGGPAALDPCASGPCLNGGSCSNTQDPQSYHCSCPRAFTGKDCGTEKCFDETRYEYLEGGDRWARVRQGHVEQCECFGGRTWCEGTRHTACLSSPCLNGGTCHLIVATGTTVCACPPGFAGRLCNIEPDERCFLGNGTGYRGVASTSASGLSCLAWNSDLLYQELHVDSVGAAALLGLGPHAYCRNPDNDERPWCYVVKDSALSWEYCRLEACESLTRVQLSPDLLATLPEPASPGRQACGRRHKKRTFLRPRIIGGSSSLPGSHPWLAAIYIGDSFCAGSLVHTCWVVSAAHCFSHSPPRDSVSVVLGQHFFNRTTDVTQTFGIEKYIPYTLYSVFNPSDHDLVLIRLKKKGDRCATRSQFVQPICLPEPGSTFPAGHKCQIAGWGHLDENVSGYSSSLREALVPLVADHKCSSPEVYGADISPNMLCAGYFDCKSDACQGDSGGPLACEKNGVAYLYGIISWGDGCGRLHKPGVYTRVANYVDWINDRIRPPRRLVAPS
How it was run: (§1)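 Inhibitor in 11-point serial dilution (0-20 µM final, 2% DMSO) pre-incubated 30 min at room temperature with enzyme in TNC buffer (25 mM Tris, 150 mM NaCl, 5 mM CaCl2, 0.01% Triton X-100, pH 8). […] Hepsin activated beforehand 24 h at 37°C. Fluorescence ex 380/em 460 nm kinetic; four-parameter fit of velocities; mean of three experiments.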

[3] = biological target: T2, Suppressor of tumorigenicity 14 protein (Homo sapiens, UniProt Q9Y5Y6); experiment: Inhibition of recombinant human N-terminal met-His6-tagged matriptase catalytic domain (Gly596 to Val855 residues) expressed in Escherichia coli using Boc-QAR-AMC as substrate preincubated for 30 mins followed by substrate addition by fluorescence based assay; how it was run: as §1
T2 sequence (Q9Y5Y6 whole entry): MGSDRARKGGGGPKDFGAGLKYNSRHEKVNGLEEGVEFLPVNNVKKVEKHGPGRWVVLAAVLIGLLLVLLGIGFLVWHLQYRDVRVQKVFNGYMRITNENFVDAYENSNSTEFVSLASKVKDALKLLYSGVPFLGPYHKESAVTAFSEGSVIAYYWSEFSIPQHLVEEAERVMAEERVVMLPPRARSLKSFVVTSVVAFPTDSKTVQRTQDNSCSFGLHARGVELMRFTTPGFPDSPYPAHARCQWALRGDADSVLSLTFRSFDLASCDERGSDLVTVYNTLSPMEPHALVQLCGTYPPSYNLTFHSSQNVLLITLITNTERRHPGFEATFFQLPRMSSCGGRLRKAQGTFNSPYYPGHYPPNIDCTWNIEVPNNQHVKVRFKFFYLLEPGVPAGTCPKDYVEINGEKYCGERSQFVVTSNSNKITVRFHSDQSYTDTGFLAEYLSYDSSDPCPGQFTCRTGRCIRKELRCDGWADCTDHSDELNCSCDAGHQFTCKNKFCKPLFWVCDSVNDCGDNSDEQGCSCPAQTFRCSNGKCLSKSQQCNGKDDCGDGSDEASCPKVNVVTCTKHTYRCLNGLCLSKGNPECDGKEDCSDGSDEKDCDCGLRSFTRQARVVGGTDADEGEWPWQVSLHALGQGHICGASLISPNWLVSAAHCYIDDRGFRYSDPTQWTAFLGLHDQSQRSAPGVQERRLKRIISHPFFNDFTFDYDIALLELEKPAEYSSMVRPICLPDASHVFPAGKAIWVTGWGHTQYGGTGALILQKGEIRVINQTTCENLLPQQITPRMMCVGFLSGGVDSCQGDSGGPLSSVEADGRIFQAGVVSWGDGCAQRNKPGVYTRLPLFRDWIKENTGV

[4] = Stability in human plasma assessed as half life; format: ADME, cell-free
[5] = Plasma protein binding in mouse assessed as unbound fraction; format: ADME, cell-free
Serine protease hepsin [6] = biological target: T3, Serine protease hepsin (Homo sapiens, UniProt P05981); experiment: Inhibition of recombinant human C-terminal 10-His tagged hepsin (Arg45 to Leu417) expressed in mouse myeloma cells using Boc-QAR-AMC as substrate preincubated for 30 mins followed by substrate addition by fluorescence based assay; format: single protein; how it was run: as §1
[7] = Half life in mouse plasma at 20 mg/kg, ip; format: ADME, organism-based; settings: in vivo, 20 mg/kg
HCC827 [8] = experiment: Cytotoxicity against human HCC827 cells assessed as reduction in cell viability at 20 nM after 72 hrs in presence of pro-HGF by crystal violet staining based assay; format: functional
How it was run: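 HCC827 cells treated with gefitinib (20 nM) with or without pro-HGF (100 ng/ml) and with compound (0.1-1 µM). Viability by crystal violet staining after 72 h. Means±S.E.M., n=3-5; one-way ANOVA with Dunnett's test versus gefitinib plus pro-HGF.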

HCC827 [9] = experiment: Cytotoxicity against human HCC827 cells assessed as reduction in cell viability at 0.1 to 1 uM after 72 hrs by crystal violet staining based assay; settings: dose 0.1-1 µM
[10] = Stability in mouse liver microsomes assessed as half life; format: ADME, Microsome
[11] = Stability in human liver microsomes assessed as half life; format: ADME, Microsome
NCI-H596 [12] = experiment: Antitumor activity against human NCI-H596 cells xenografted in hHGF knock in NSG mouse assessed as tumor growth inhibition at 20 mg/kg, ip administered daily for 14 to 16 days; format: functional, organism-based; settings: time 14-16 day
HCC827 [13] = experiment: Cytotoxicity against human HCC827 cells assessed as reduction in cell viability at 0.1 to 1 uM after 72 hrs in presence of pro-HGF by crystal violet staining based assay; settings: dose 0.1-1 µM
[14] = Acute toxicity in NSG mouse at 10 to 50 mg/kg, ip administered for 7 days; format: organism-based; settings: in vivo, dose 10-50 mg/kg, time 7 day
[15] = biological target: T4, Suppressor of tumorigenicity 14 protein (Homo sapiens) (UniProt Q9Y5Y6); experiment: Inhibition of recombinant human N-terminal met-His6-tagged matriptase catalytic domain (Gly596 to Val855 residues) expressed in Escherichia coli mediated pro-HGF activation preincubated for 30 mins followed by pro-HGF addition and measured after 1 hr by immunoblotting analysis
T4 sequence (whole entry): T2 sequence (Q9Y5Y6 whole entry)
How it was run: (§2)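 Recombinant pro-HGF (10 ng) incubated one hour with matriptase (1 nM), hepsin (10 nM) or HGFA (5 nM), with or without inhibitor. Processing detected by immunoblot with a polyclonal antibody recognizing pro-HGF and the HGF alpha and beta chains; active HGF served as positive control.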

HCC827 [16] = experiment: Inhibition of pro-HGF stimulated wound healing in human HCC827 cells preincubated for 30 mins followed by pro-HGF stimulation and measured after 24 hrs by crystal violet staining based assay; format: functional, cell-based
How it was run: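 HCC827 monolayers grown to confluence, serum-starved overnight, then scratched. Cells were pre-incubated 30 min with inhibitor (10 µM) and stimulated with HGF or pro-HGF for 24 h. Wells stained with crystal violet to score closure. n=3; one-way ANOVA versus pro-HGF alone.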

EBC-1 [17] = experiment: Cytotoxicity against human EBC-1 cells assessed as reduction in cell viability preincubated with compound and pro-HGF for 24 hrs followed by JNJ-38877605 addition and measured after 48 hrs by CellTiter-Glo assay; format: functional, cell-based; settings: time 72.0 hrs
How it was run: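 EBC-1 cells pre-incubated 24 h with pro-HGF (100 ng/ml) with or without compound (1 µM), then given MET kinase inhibitor JNJ-38877605 (25 nM). Viability read by CellTiter-Glo after 48 h. Means±S.E.M., n=3; one-way ANOVA with Dunnett's test.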

Serine protease hepsin [18] = biological target: T3, Serine protease hepsin; experiment: Inhibition of recombinant human C-terminal 10-His tagged hepsin (Arg45 to Leu417) expressed in mouse myeloma cells mediated pro-HGF activation preincubated for 30 mins followed by pro-HGF addition and measured after 1 hr by immunoblotting analysis; how it was run: as §2
[19] = Toxicity in NSG mouse assessed as body weight loss at 10 to 50 mg/kg, ip administered for 7 days; format: organism-based; settings: in vivo, dose 10-50 mg/kg, time 7 day
[20] = Toxicity in hHGF knock in NSG mouse xenografted with human NCI-H596 cells at 20 mg/kg, ip administered daily for 14 to 16 days; format: organism-based; settings: in vivo, time 14-16 day
[21] = biological target: T5, Hepatocyte growth factor activator serine protease (Homo sapiens) (UniProt Q04756); experiment: Inhibition of recombinant human HGFA serine protease domain mediated pro-HGF activation preincubated for 30 mins followed by pro-HGF addition and measured after 1 hr by immunoblotting analysis; how it was run: as §2
T5 sequence (whole entry): T1 sequence (Q04756 whole entry)

[22] = Toxicity in NSG mouse at 20 mg/kg, ip administered daily for 7 days; format: organism-based; settings: in vivo, time 7 day
[23] = Solubility of compound at pH 7.4; format: physicochemical; settings: buffer
NCI-H596 [24] = experiment: Antitumor activity against human NCI-H596 cells xenografted in hHGF knock in NSG mouse assessed as tumor growth inhibition at 40 mg/kg, po administered daily for 25 days; format: functional, organism-based; settings: time 25.0 day
How it was run: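 Prevention design in female hHGF-KI NSG mice injected with ten million H596 cells. Oral dosing at 40 mg/kg daily began immediately after injection and ran for 25 days. Tumor growth tracked, n=3-5 per group, Dunnett's test versus control.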

EBC-1 [25] = experiment: Cytotoxicity against human EBC-1 cells assessed as reduction in cell viability preincubated with pro-HGF for 24 hrs followed by compound addition and measured after 48 hrs by CellTiter-Glo assay; format: functional, cell-based
NCI-H596 [26] = experiment: Antitumor activity against human NCI-H596 cells xenografted in hHGF knock in NSG mouse assessed as tumor growth inhibition at 40 mg/kg, po administered daily for 14 to 16 days; format: functional, organism-based; settings: time 14-16 day
How it was run: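 Female hHGF-KI NSG mice given 2 million H596 cells, or males given 0.5 million. Dosing started at tumor volume ~40 or ~350 mm3. Daily oral dosing at 40 mg/kg for 16 or 14 days. Tumor growth compared with control-treated mice by ANOVA with Dunnett's test, n=3-6 per group.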

NCI-H596 [27] = experiment: Inhibition of pro-HGF stimulated cell growth in human H596 cells at 500 nM by ELISA; format: functional, cell-based
Coagulation factor X = Coagulation factor X (Homo sapiens, UniProt P00742); experiment: Inhibition of recombinant C-terminal 10His-tagged human coagulation factor 10a (Leu24 to Lys488 residues) expressed in baculovirus infected Sf9 insect cells using Bz-Ile-Glu-Gly-Arg-pNA as substrate preincubated for 30 mins followed by substrate addition by chromogenic assay
NCI-H596 [28] = experiment: Inhibition of pro-HGF stimulated cell growth in human H596 cells at […] by ELISA; format: functional, cell-based; settings: dose 33.3 µM

## CC(=O)N[C@H]1CCCCNC(=O)C[C@@H](C(=O)N[C@@H](CCCNC(=N)N)C(=O)c2nc3ccccc3s2)NC(=O)[C@H](CC(C)C)NC1=O
Prothrombin
  IC50: > 20000 nM
[1]
  t1/2: 2.97 h
[2]
  IC50: > 20000 nM
[3]
  IC50: 20 nM
[4]
  t1/2: > 4.82 h
[5]
  fraction unbound: 0.853

## CC(=O)N[C@H]1CC(=O)NCCCC[C@@H](C(=O)N[C@@H](CCCNC(=N)N)C(=O)c2nc3ccccc3s2)NC(=O)[C@H](Cc2ccccc2)NC1=O
Serine protease hepsin [6]
  IC50: 17 nM
[1]
  t1/2: > 4.818 h
[7]
  t1/2: 1.61 h
[4]
  t1/2: > 4.818 h

## COc1cc2ncnc(Nc3ccc(F)c(Cl)c3)c2cc1OCCCN1CCOCC1
HCC827 [8]
  Activity: inactive

## CC(=O)N[C@H]1CC(=O)NCCCC[C@@H](C(=O)N[C@@H](CCCNC(=N)N)C(=O)c2nc3ccccc3s2)NC(=O)[C@H](CC(C)C)NC1=O
Serine protease hepsin [6]
  IC50: 11 nM
HCC827 [9]
  Activity: inactive
[10]
  t1/2: > 2.42 h
[11]
  t1/2: > 2.42 h
NCI-H596 [12]
  Activity: Active
HCC827 [13]
  Activity: Active
[14]
  Activity: Non-Toxic
[15]
  inhibition: Active
[1]
  t1/2: 3.7 h
HCC827 [16]
  inhibition: Active
EBC-1 [17]
  Activity: Active
Serine protease hepsin [18]
  inhibition: Active
[19]
  Activity: Non-Toxic
[20]
  Activity: Non-Toxic
[3]
  IC50: 2.2 nM
[21]
  inhibition: inactive
[22]
  Activity: Non-Toxic
[7]
  t1/2: 8.7 h
[23]
  solubility: 11 µM (≈ 7.39 µg/mL)
[4]
  t1/2: > 4.82 h
[5]
  fraction unbound: 0.286

## Cn1cc(-c2ccc3nnc(C(F)(F)c4ccc5ncccc5c4)n3n2)cn1
NCI-H596 [24]
  Activity: Active
EBC-1 [25]
  Activity: inactive
NCI-H596 [26]
  Activity: Active
NCI-H596 [27]
  inhibition: Active

## CC(=O)N[C@H]1CC(=O)NCCCC[C@@H](C(=O)N[C@@H](CCCNC(=N)N)C(=O)c2nc3ccccc3s2)NC(=O)[C@H]([C@@H](C)O)NC1=O
Serine protease hepsin [6]
  IC50: 5.8 nM
[1]
  t1/2: 3.21 h
[2]
  IC50: 11800 nM
Coagulation factor X
  IC50: 13300 nM
[3]
  IC50: 3.7 nM
[4]
  t1/2: 4.142 h

## N=C(N)Nc1ccc(C(=O)Oc2ccc3cc(C(=N)N)ccc3c2)cc1
NCI-H596 [28]
  inhibition: Active
